Data on 22 compounds can be found in ChEMBL document CHEMBL1129753, “N-terminus urea-substituted chemotactic peptides: new potent agonists and antagonists toward the neutrophil fMLF receptor” (J Med Chem, 1996).

Assay [1] has as its target T1, fMet-Leu-Phe receptor (Homo sapiens, UniProt P21462).
T1 sequence (P21462 whole entry): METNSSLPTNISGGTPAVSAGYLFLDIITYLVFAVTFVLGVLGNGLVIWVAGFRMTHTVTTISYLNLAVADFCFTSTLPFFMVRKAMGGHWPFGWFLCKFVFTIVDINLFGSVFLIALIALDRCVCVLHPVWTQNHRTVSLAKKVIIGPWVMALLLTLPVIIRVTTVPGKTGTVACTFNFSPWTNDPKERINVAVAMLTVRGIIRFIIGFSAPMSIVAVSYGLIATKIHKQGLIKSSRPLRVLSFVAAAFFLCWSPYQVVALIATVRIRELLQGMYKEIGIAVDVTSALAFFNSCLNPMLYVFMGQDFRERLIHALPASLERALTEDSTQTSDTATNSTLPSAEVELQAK
Put plainly: Agonistic activity was determined by measuring the ability to induce superoxide production(as measured by reduction of cytochrome C) using human neutrophils; NA= No activity at 30 uM. In kind it is functional. A digest of the protocol:
(§1)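 Human neutrophils; agonist read-out is superoxide generation induced by the peptide, followed as cytochrome C reduction. Values are mean ± SE of 2–3 independent experiments.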

Assay [2] has as its target T1, fMet-Leu-Phe receptor. The assay is described as follows: Antagonistic activity was determined by measuring the ability to inhibit superoxide production (stimulated by fMLF) using human neutrophils. In kind it is functional. A digest of the protocol:
(§2)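 Human neutrophils stimulated with fMLF, with the peptide present. Antagonism is the inhibition of fMLF-driven superoxide production, read as cytochrome C reduction. Values are mean ± SE of 2–3 independent experiments.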

For assay [3], the target named is T1, fMet-Leu-Phe receptor. The assay is described as follows: Binding affinity towards fMLF receptor using human neutrophils. A digest of the protocol: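 Competition binding on human neutrophils: the peptide displaces tritiated fMLF from the fMLF receptor. Values are mean ± SE of 2–3 independent experiments.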
Assay [4] addresses T1, fMet-Leu-Phe receptor. Put plainly: Agonistic activity was determined by measuring the ability to induce superoxide production(as measured by reduction of cytochrome C) using human neutrophils. In kind it is functional. A digest of the protocol: as §1
For assay [5], the species on record is Homo sapiens. The assay is described as follows: Antagonistic activity was determined by measuring the compound's ability to inhibit superoxide production (stimulated by fMLF) using human neutrophils; NA= No activity at 30 uM. In kind it is functional, organism-based. In a few lines: as §2
The species entered for assay [6] is Homo sapiens. The assay is described as follows: Agonistic activity was determined by measuring the compound's ability to induce superoxide production(as measured by reduction of cytochrome C) using human neutrophils; NA= No activity at 30 uM. Format: functional, organism-based. In a few lines:
as §1

Assay [7] is described as follows: Agonistic activity was determined by measuring the compound's ability to induce superoxide production(as measured by reduction of cytochrome C) using human neutrophils. In kind it is functional. A digest of the protocol: as §1

A word on the EC50: it is the midpoint of the concentration-response curve. For orientation: IC50 means the concentration needed to halve the response being measured. Higher therefore signals a need for much substance.

`Cc1cccc(NC(=O)N[C@@H](Cc2ccccc2)C(=O)N[C@H](CC(C)C)C(=O)N[C@@H](Cc2ccccc2)C(=O)N[C@H](CC(C)C)C(=O)N[C@@H](Cc2ccccc2)C(=O)O)c1`: on fMet-Leu-Phe receptor [1], the EC50 result is on record as “Not Active”. Besides, the IC50 on fMet-Leu-Phe receptor [2] was 20 nM; on fMet-Leu-Phe receptor [3], 200 nM.

Consider `CSCC[C@H](NC(=O)NC(C)(C)C)C(=O)N[C@@H](CC(C)C)C(=O)N[C@@H](Cc1ccccc1)C(=O)O`, for which, at fMet-Leu-Phe receptor [1], the EC50 result is given as “Not Active”. For the same compound, the IC50 against fMet-Leu-Phe receptor [2] amounted to 2000 nM; on fMet-Leu-Phe receptor [3], 3000 nM.

Compound `CSCC[C@H](NC(=O)Nc1ccccc1)C(=O)N[C@@H](CC(C)C)C(=O)N[C@@H](Cc1ccccc1)C(=O)O` displayed an EC50 on fMet-Leu-Phe receptor [4] of 40 nM. In addition, the IC50 entry is “Not Active” in the assay listed under Homo sapiens [5] and 30 nM on fMet-Leu-Phe receptor [3].

For `CSCC[C@H](NC(=O)Nc1ccc(C)cc1)C(=O)N[C@@H](CC(C)C)C(=O)N[C@@H](Cc1ccccc1)C(=O)O`, the midpoint of the response at fMet-Leu-Phe receptor [4], the EC50, lay at 2 nM. Moreover, the IC50 entry is “Not Active” in the assay filed under Homo sapiens [5] and 2 nM on fMet-Leu-Phe receptor [3].

With `CSCC[C@H](NC(=O)Nc1ccc(Cl)cc1)C(=O)N[C@@H](CC(C)C)C(=O)N[C@@H](Cc1ccccc1)C(=O)O`, the EC50 at fMet-Leu-Phe receptor [4] turned out to be 1 nM. The IC50 result in the assay filed under Homo sapiens [5] was “Not Active”; at fMet-Leu-Phe receptor [3], 2 nM.

For the compound `CSCC[C@H](NC(=O)NC(C)C)C(=O)N[C@@H](CC(C)C)C(=O)N[C@@H](Cc1ccccc1)C(=O)O`, the half-inhibitory concentration (IC50) against fMet-Leu-Phe receptor [2] was 5000 nM; on fMet-Leu-Phe receptor [3], 2000 nM.

As for `CSCC[C@H](NC(=O)NCc1ccccc1)C(=O)N[C@@H](CC(C)C)C(=O)N[C@@H](Cc1ccccc1)C(=O)O`, the IC50 turned out to be 600 nM at fMet-Leu-Phe receptor [2] and 800 nM on fMet-Leu-Phe receptor [3].

As to `CCCCNC(=O)N[C@@H](CCSC)C(=O)N[C@@H](CC(C)C)C(=O)N[C@@H](Cc1ccccc1)C(=O)O`, at fMet-Leu-Phe receptor [4], the EC50 worked out at 300 nM. The same compound came in with an IC50 on fMet-Leu-Phe receptor [3] of 300 nM.

Consider `CC(C)C[C@@H](NC(=O)[C@H](Cc1ccccc1)NC(=O)[C@@H](CC(C)C)NC(=O)[C@H](Cc1ccccc1)NC(=O)Nc1ccccc1)C(=O)N[C@@H](Cc1ccccc1)C(=O)O`, for which the EC50 entry on fMet-Leu-Phe receptor [1] was “Not Active”. The IC50 was found to be 500 nM against fMet-Leu-Phe receptor [2] and 50 nM at fMet-Leu-Phe receptor [3].

Regarding `CC(C)C[C@@H](NC(=O)[C@H](Cc1ccccc1)NC(=O)[C@@H](CC(C)C)NC(=O)[C@H](Cc1ccccc1)NC(=O)NC(C)C)C(=O)N[C@@H](Cc1ccccc1)C(=O)O`, the EC50 result on fMet-Leu-Phe receptor [1] is “Not Active”. The IC50 was determined as 500 nM on fMet-Leu-Phe receptor [2] and 200 nM at fMet-Leu-Phe receptor [3].

On to `CSCC[C@H](NC(=O)NCC(C)C)C(=O)N[C@@H](CC(C)C)C(=O)N[C@@H](Cc1ccccc1)C(=O)O`, for which the EC50 entry on fMet-Leu-Phe receptor [1] was “Not Active”. Besides, the concentration for half-maximal inhibition (IC50) at fMet-Leu-Phe receptor [2] worked out at 4000 nM; at fMet-Leu-Phe receptor [3], 1000 nM.

As for `CC(C)C[C@@H](NC(=O)[C@H](Cc1ccccc1)NC(=O)[C@@H](CC(C)C)NC(=O)[C@H](Cc1ccccc1)NC(N)=O)C(=O)N[C@@H](Cc1ccccc1)C(=O)O`, the EC50 result in the assay listed under Homo sapiens [6] is “Not Active”. Further, the IC50 at fMet-Leu-Phe receptor [2] came to 100 nM; on fMet-Leu-Phe receptor [3], 800 nM.

In the case of `COc1ccc(NC(=O)N[C@@H](CCSC)C(=O)N[C@@H](CC(C)C)C(=O)NC(Cc2ccccc2)C(=O)O)cc1` (stereo not given in full), the response on fMet-Leu-Phe receptor [4] was half-maximal at 1 nM (EC50). In addition, the IC50 result in the assay listed under Homo sapiens [5] is “Not Active”; at fMet-Leu-Phe receptor [3], 2 nM.

Regarding `CCCNC(=O)N[C@@H](CCSC)C(=O)N[C@@H](CC(C)C)C(=O)N[C@@H](Cc1ccccc1)C(=O)O`, the EC50 entry on fMet-Leu-Phe receptor [1] is “Not Active”. The IC50 was 3000 nM at fMet-Leu-Phe receptor [2] and 2000 nM at fMet-Leu-Phe receptor [3].

Regarding `CNC(=O)N[C@@H](CCSC)C(=O)N[C@@H](CC(C)C)C(=O)N[C@@H](Cc1ccccc1)C(=O)O`, at fMet-Leu-Phe receptor [1], the EC50 result is “Not Active”. Moreover, the values for the IC50 against fMet-Leu-Phe receptor [2] and at fMet-Leu-Phe receptor [3] were 2000 nM and 3000 nM, respectively.

As to `CSCC[C@H](NC(=O)Nc1cccc(C)c1)C(=O)N[C@@H](CC(C)C)C(=O)N[C@@H](Cc1ccccc1)C(=O)O`, the EC50 at fMet-Leu-Phe receptor [4] was 900 nM. Besides, the IC50 against fMet-Leu-Phe receptor [2] came to 1600 nM; on fMet-Leu-Phe receptor [3], 100 nM.

With `CSCC[C@H](NC(=O)NC12CC3CC(CC(C3)C1)C2)C(=O)N[C@@H](CC(C)C)C(=O)N[C@@H](Cc1ccccc1)C(=O)O`, the figures for the IC50 against fMet-Leu-Phe receptor [2] and at fMet-Leu-Phe receptor [3] were 2000 nM and 900 nM, respectively.

In the case of `CC(C)C[C@@H](NC(=O)[C@H](Cc1ccccc1)NC(=O)[C@@H](CC(C)C)NC(=O)[C@H](Cc1ccccc1)NC(=O)NC12CC3CC(CC(C3)C1)C2)C(=O)N[C@@H](Cc1ccccc1)C(=O)O`, the EC50 result at fMet-Leu-Phe receptor [1] is given as “Not Active”. Moreover, the IC50 against fMet-Leu-Phe receptor [2] was determined as 300 nM; on fMet-Leu-Phe receptor [3] it was 20 nM.

Regarding `C=C(C)NC(=O)N[C@@H](CCSC)C(=O)N[C@@H](CC(C)C)C(=O)N[C@@H](Cc1ccccc1)C(=O)O`, the midpoint of the response in assay [7], the EC50, lay at 400 nM. This compound also gave an IC50 on fMet-Leu-Phe receptor [3] of 300 nM.

On fMet-Leu-Phe receptor [4], `CSCC[C@H](NC(N)=O)C(=O)N[C@@H](CC(C)C)C(=O)N[C@@H](Cc1ccccc1)C(=O)O` displayed an EC50 of 3000 nM. On fMet-Leu-Phe receptor [3], this compound displayed an IC50 of 2000 nM.

On to `CCNC(=O)N[C@@H](CCSC)C(=O)N[C@@H](CC(C)C)C(=O)N[C@@H](Cc1ccccc1)C(=O)O`, for which the EC50 result at fMet-Leu-Phe receptor [1] is recorded as “Not Active”. For the same compound, the IC50 against fMet-Leu-Phe receptor [2] was determined as 3000 nM; on fMet-Leu-Phe receptor [3] it was 1000 nM.

Regarding `CCCCNC(=O)N[C@@H](Cc1ccccc1)C(=O)N[C@H](CC(C)C)C(=O)N[C@@H](Cc1ccccc1)C(=O)N[C@H](CC(C)C)C(=O)N[C@@H](Cc1ccccc1)C(=O)O`, at fMet-Leu-Phe receptor [1], the EC50 entry was “Not Active”. The IC50 worked out at 600 nM against fMet-Leu-Phe receptor [2] and 300 nM at fMet-Leu-Phe receptor [3].
